# Experimental data reported in publication PMC4299864 (Chirality, 2013).
# Tests used:
# Format in all cases: cell-based
# human FPR1 = target: T1, human FPR1 (Homo sapiens, UniProt P21462); test: Ca2+ mobilization in HL-60 cells transfected with FPR1; details: HL-60-FPR1 cells; for Ca2+ Mobilization Efficacy, FPR1: percent of the response induced by 5 nM fMLF; for EC50: read-out: Ca2+ Mobilization EC50, FPR1, mean of three independent experiments, N.A. = no activity, limits efficacy > 20 % and EC50 < 50 μM
# T1 sequence (P21462 1-350): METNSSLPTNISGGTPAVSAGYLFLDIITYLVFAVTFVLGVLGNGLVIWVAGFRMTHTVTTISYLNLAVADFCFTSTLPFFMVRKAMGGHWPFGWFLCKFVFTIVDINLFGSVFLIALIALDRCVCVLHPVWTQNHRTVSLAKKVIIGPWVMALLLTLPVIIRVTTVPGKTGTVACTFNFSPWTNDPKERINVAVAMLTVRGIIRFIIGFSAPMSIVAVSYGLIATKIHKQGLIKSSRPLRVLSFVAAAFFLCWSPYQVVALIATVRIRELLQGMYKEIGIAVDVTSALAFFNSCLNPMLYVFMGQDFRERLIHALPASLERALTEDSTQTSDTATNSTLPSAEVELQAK
# Outline: (§1)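 Stably transfected HL-60 cells were grown in RPMI 1640 with 10% heat-inactivated FCS, 10 mM HEPES and G418 (1 mg/mL). Cells were loaded with Fluo-4 AM (1.25 μg/mL final) for 30 min at 37 °C in the dark, then resuspended in HBSS with Ca²⁺/Mg²⁺ at 2 × 10⁵ cells/well. Fluorescence (ex 485/em 538 nm) was read every 5 s for 240 s at room temperature after compound addition. Peak change over baseline was set against 5 nM fMLF (FPR1) or 5 nM WKYMVm (FPR2, FPR3) as 100%. Curves had 5–6 points, from three independent experiments.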
# human FPR2 = target: T2, human FPR2 (Homo sapiens, UniProt P25090); test: Ca2+ mobilization in HL-60 cells transfected with FPR2; details: HL-60-FPR2 cells; for Ca2+ Mobilization Efficacy, FPR2: percent of the response induced by 5 nM WKYMVm; for EC50: read-out: Ca2+ Mobilization EC50, FPR2, mean of three independent experiments, N.A. = no activity, limits efficacy > 20 % and EC50 < 50 μM
# T2 sequence (P25090 1-351): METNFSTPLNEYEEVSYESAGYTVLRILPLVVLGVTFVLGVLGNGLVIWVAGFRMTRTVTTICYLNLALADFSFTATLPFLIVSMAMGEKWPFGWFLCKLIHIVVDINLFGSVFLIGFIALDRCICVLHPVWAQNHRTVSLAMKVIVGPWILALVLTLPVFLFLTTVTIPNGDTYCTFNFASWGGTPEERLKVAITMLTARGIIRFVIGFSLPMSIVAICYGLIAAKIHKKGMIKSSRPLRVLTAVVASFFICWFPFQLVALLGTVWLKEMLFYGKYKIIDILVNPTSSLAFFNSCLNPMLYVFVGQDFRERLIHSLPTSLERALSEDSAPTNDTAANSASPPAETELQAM
# Outline: as §1
# human FPR3 = target: T3, human FPR3 (Homo sapiens, UniProt P25089); test: Ca2+ mobilization in HL-60 cells transfected with FPR3; details: HL-60-FPR3 cells; for Ca2+ Mobilization Efficacy, FPR3: percent of the response induced by 5 nM WKYMVm; for EC50: read-out: Ca2+ Mobilization EC50, FPR3, mean of three independent experiments, N.A. = no activity, limits efficacy > 20 % and EC50 < 50 μM
# T3 sequence (P25089 1-353): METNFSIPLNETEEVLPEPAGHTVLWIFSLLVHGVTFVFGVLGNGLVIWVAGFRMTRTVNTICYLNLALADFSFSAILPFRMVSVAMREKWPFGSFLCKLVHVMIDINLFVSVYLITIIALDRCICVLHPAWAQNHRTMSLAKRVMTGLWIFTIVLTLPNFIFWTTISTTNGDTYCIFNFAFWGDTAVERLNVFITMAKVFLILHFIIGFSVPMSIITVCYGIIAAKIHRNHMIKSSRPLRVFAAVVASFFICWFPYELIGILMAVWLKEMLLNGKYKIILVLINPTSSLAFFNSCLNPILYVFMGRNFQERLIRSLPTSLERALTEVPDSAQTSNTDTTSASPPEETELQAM
# Outline: as §1
"Ca2+ Mobilization Efficacy, FPR1 (human FPR1) [%]",EC50 (human FPR1) [µM],"Ca2+ Mobilization Efficacy, FPR2 (human FPR2) [%]",EC50 (human FPR2) [µM],"Ca2+ Mobilization Efficacy, FPR3 (human FPR3) [%]",EC50 (human FPR3) [µM],Compound
55,23.5,65,7,,,"CC1CC(c2ccccc2)=NN(CC(=O)Nc2ccc(Br)cc2)C1=O (racemic) [(±)-4a, (±)-N-(4-Bromophenyl)-2-[5-methyl-6-oxo-3-phenyl-5,6-dihydropyridazin-1(4H)-yl]acetamide]"
75,19.5,95,10.7,40,8.3,"C[C@H]1CC(c2ccccc2)=NN(CC(=O)Nc2ccc(Br)cc2)C1=O [S-(-)-4a, S-(-)-N-(4-Bromophenyl)-2-[5-methyl-6-oxo-3-phenyl-5,6-dihydropyridazin-1(4H)-yl] acetamide]"
50,,45,,,,"Cc1cc(-c2ccccc2)nn(CC(=O)Nc2ccc(Br)cc2)c1=O [8a, N-(4-Bromophenyl)-2-[5-methyl-6-oxo-3-phenylpyridazin-1(6H)-yl]acetamide]"
80,24.4,85,10,40,7.1,"C[C@@H]1CC(c2ccccc2)=NN(CC(=O)Nc2ccc(Br)cc2)C1=O [R-(+)-4a, R-(+)-N-(4-Bromophenyl)-2-[5-methyl-6-oxo-3-phenyl-5,6-dihydropyridazin-1(4H)-yl] acetamide]"
